SMILES strings stand for the structures.

Assay [1] addresses Alpha-2A adrenergic receptor (Homo sapiens) (UniProt P08913). Nature of the assay: Compound is evaluated for binding affinity towards Alpha-2A adrenergic receptor using [3H]MK912 at 10 uM.
Assay [2] addresses T1, Serotonin 1 (5-HT1) receptor (Rattus norvegicus, UniProt P28564+P30940+P19327+P28565). Nature of the assay: Compound is evaluated for binding affinity towards 5-hydroxytryptamine 1 receptor using [3H]5-HT in rat brain cortex. Format: tissue-based. Summed up: (§1)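 Contract radioligand competition binding. Sources: 5-HT1 and 5-HT1A in rat brain cortex; 5-HT2 and σ2 in rat brain; σ in guinea pig brain; D2, rhD2 and rhD3 in CHO cells with [³H]spiperone; H1 in guinea pig lung with [³H]pyrilamine. Inhibition constants reported; no constant given where inhibition at 10 µM was below 50%.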

The target of assay [3] is D(3) dopamine receptor (Homo sapiens, UniProt P35462). Nature of the assay: Compound is evaluated for binding affinity towards recombinant human Dopamine receptor D3 using [3H]spiperone in CHO cells. Format: cell-based. Summed up:
as §1

Assay [4] concerns the target Histamine H1 receptor (Cavia porcellus, UniProt P31389). Description: Compound is evaluated for binding affinity towards Histamine H1 receptor using [3H]pyrilamine in guinea pig lung. Format: tissue-based. The method, boiled down:
as §1

The target of assay [5] is Sodium channel alpha subunits; brain (Types I, II, III) (Rattus norvegicus) (UniProt P04775+P04774+P08104). Nature of the assay: Displacement of [3H]batrachotoxin from rat brain sodium channel at 10 uM. Format: tissue-based. The method, boiled down:
(§2)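 Radioligand competition binding was done by an outside contract lab (Pan Lab). Inhibition constants (Ki) were derived from displacement of the stated tritiated ligand. Each compound was tested at 10 µM. Where inhibition at that concentration stayed below 50%, no Ki was reported.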

In assay [6] the test system is Sigma 2 receptor. Nature of the assay: (§3) Binding affinity towards Sigma 2 receptor using [3H]ifenprodil in rat brain at 10 uM. It is filed as tissue-based. The method, boiled down: as §2
Assay [7] deals with T1, Serotonin 1 (5-HT1) receptor. Nature of the assay: Compound is evaluated for binding affinity towards 5-hydroxytryptamine 1 receptor using [3H]5-HT in rat brain cortex at 10 uM. Format: tissue-based. Summed up: (§4)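 Single-concentration screen at 10 µM in contract radioligand binding assays. Records whether inhibition of specific radioligand binding stayed below 50%.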
Assay [8] has as its target T2, D(2) dopamine receptor (Homo sapiens, UniProt P14416). Nature of the assay: Compound is evaluated for binding affinity towards Dopamine receptor D2 using [3H]spiperone in CHO cells. Format: cell-based. Summed up:
as §1

Assay [9] addresses Sigma 2 receptor. The description is as §3. Format: tissue-based. The method, boiled down: as §4
The source holds these as a separate data set.

In assay [10] the target is T3, Adrenergic receptor alpha-1 (Rattus norvegicus, UniProt P15823+P23944+P43140).
T3 sequence (P15823 whole entry): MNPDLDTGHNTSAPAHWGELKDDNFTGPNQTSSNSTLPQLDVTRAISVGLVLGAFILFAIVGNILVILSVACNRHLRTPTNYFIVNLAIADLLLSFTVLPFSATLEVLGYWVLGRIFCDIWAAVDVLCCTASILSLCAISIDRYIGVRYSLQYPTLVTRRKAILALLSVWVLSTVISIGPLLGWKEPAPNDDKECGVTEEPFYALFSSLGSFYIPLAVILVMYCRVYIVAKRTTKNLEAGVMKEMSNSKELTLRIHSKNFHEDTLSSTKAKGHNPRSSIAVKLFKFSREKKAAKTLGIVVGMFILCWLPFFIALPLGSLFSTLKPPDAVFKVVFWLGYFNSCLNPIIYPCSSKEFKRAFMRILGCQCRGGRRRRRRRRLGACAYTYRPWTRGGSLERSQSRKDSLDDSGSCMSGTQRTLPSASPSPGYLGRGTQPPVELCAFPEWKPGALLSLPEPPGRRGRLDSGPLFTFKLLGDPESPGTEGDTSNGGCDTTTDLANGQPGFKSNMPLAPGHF
T3 sequence (P23944 whole entry): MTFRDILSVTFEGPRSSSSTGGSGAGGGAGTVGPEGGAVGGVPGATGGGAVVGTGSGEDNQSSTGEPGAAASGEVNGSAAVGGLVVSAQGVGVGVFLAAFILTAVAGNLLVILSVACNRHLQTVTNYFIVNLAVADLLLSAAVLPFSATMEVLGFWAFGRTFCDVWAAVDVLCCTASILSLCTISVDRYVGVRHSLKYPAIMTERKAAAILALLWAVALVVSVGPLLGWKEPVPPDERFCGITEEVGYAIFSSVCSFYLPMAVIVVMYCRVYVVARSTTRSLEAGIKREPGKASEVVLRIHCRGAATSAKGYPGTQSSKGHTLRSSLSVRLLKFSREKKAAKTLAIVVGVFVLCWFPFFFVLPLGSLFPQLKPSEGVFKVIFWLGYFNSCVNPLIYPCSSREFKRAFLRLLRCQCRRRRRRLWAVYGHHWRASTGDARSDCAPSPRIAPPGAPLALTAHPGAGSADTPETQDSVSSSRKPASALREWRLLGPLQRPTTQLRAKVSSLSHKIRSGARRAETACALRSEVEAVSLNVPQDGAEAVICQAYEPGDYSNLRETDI
T3 sequence (P43140 whole entry): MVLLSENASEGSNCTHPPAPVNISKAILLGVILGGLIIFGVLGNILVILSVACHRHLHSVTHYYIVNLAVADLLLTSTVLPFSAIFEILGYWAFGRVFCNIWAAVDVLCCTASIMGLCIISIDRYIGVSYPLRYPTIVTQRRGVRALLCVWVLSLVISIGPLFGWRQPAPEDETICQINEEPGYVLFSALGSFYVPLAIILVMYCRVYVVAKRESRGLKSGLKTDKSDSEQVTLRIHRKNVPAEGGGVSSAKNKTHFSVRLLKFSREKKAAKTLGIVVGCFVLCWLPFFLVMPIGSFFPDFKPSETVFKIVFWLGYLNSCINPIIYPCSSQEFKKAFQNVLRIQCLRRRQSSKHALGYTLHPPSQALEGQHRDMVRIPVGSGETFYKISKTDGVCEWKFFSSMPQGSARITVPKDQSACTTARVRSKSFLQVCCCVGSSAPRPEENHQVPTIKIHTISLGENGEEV
Description: Binding affinity towards Alpha-1 adrenergic receptor measured by displacement of [3H]prazosin from rat brain cortex membranes. It is filed as cell membranes, Membrane. Summed up: (§5)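 Triplicate competition binding against 0.2-0.25 nM [³H]prazosin in Tris buffer pH 7.4, 30 min at room temperature. Competitor range 0.1-200 nM. Nonspecific binding defined with 10 µM phentolamine. Reaction stopped by GF/B filtration with two cold Tris washes. Membrane protein 300-400 µg per assay. Ki calculated from the data; mean ± SEM of 3-6 experiments.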

Assay [11] concerns the target 5-hydroxytryptamine receptor 1A (Rattus norvegicus) (UniProt P19327). Description: Compound is evaluated for binding affinity towards 5-hydroxytryptamine 1A receptor using [3H]-8-OH- -DPAT in rat brain cortex at 10 uM. Format: tissue-based. The method, boiled down: as §4
Assay [12] concerns the target T3, Adrenergic receptor alpha-1. Nature of the assay: Compound is evaluated for binding affinity towards Alpha-1 adrenergic receptor in rat brain cortex membrane. Format: cell membranes. Summed up: as §5
The target in assay [13] is T2, D(2) dopamine receptor. Description: Compound is evaluated for binding affinity towards Dopamine receptor D2 using [3H]-spiperone in CHO cells at 10 uM. Format: cell-based.
The target of assay [14] is Sigma 2 receptor. Nature of the assay: Binding affinity towards Sigma 2 receptor using [3H]ifenprodil in rat brain. Format: tissue-based. Summed up: as §1

T2 sequence (P14416 whole entry): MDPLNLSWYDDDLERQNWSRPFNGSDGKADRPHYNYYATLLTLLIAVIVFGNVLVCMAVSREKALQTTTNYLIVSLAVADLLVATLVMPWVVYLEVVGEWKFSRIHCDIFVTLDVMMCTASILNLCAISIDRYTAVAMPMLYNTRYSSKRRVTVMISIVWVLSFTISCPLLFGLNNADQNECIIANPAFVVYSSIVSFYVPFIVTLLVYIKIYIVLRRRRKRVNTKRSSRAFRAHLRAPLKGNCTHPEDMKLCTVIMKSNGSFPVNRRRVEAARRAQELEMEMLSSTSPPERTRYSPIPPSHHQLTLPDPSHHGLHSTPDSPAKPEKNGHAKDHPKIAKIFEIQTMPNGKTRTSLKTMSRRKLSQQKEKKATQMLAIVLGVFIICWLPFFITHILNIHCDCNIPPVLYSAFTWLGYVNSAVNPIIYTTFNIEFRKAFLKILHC
5-hydroxytryptamine receptor 1A (Rattus norvegicus), sequence (P19327 whole entry): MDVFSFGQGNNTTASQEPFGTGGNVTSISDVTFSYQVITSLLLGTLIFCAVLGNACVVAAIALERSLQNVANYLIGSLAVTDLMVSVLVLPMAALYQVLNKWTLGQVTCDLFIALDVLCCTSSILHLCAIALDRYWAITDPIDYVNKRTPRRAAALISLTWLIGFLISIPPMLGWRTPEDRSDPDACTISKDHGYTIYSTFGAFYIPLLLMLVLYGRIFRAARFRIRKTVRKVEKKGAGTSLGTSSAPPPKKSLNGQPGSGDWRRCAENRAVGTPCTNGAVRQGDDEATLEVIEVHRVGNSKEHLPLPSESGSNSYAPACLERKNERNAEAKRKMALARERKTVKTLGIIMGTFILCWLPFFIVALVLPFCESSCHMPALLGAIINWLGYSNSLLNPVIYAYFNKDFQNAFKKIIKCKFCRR
D(3) dopamine receptor, sequence (P35462 whole entry): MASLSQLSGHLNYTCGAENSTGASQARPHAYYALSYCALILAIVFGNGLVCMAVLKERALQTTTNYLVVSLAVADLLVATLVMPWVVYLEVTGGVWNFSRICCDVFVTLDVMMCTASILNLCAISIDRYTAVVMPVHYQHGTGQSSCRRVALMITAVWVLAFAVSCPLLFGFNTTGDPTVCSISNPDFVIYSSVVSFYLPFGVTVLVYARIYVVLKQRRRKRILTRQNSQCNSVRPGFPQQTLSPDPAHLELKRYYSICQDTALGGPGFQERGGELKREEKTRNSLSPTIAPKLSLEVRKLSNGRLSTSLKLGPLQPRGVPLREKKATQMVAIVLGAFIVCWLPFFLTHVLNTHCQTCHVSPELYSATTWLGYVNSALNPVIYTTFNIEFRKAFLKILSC
Histamine H1 receptor, sequence (P31389 whole entry): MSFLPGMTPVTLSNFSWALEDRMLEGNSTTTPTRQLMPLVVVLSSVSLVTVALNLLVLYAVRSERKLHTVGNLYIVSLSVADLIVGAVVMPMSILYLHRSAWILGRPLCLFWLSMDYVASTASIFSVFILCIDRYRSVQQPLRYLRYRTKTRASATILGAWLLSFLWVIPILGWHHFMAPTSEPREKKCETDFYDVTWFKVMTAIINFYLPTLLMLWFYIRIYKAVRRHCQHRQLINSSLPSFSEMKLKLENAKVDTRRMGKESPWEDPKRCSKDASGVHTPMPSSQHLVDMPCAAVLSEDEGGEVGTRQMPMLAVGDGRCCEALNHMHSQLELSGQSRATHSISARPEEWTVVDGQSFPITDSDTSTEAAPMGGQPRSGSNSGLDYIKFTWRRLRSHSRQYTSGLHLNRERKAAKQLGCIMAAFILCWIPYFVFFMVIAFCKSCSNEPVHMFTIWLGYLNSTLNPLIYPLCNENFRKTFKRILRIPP
Alpha-2A adrenergic receptor (Homo sapiens), sequence (P08913 whole entry): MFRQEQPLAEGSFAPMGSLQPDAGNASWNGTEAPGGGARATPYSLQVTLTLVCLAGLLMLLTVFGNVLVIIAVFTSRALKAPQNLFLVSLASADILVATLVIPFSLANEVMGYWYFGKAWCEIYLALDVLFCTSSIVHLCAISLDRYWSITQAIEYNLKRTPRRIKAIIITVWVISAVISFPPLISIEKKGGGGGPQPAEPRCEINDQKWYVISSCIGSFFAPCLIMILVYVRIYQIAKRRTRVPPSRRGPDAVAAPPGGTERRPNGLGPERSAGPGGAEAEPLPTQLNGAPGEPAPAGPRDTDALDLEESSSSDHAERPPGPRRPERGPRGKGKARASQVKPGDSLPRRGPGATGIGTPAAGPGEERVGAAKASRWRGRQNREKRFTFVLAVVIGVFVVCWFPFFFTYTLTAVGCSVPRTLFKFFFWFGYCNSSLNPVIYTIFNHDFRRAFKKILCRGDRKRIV

For `COc1ccccc1N1CCN(C[C@@H]2CN=C3c4ccccc4NC(=O)N32)CC1`, the inhibition in [1] is below 50%.

For the molecule `COc1ccccc1N1CCN(CC2CN3C(=O)Nc4ccccc4C3=N2)CC1` (stereo not drawn), the Ki is 2500 nM in [2], 2200 nM in assay [3] and 961 nM in assay [4]. The inhibition in [5] and in assay [6] was below 50% in each case.

On to `COc1ccccc1N1CCN(CC2CN=C3c4ccccc4N=C(SC)N32)CC1` (stereo not drawn), for which the figures for the Ki in assay [7] and in assay [8] were 1839 nM and 449 nM, respectively. This molecule displayed an Inhibition in assay [9] below 50%.

`COc1ccccc1N1CCN(Cc2cnc3c4ccccc4nc(O)n23)CC1` had a Ki in assay [10] of 5.06 nM. The molecule further registered an inhibition in assay [6] below 50%.

`Oc1nc2ccccc2c2ncc(CN3CCN(c4ccccc4Cl)CC3)n12`: the inhibition in assay [11] and in [13] was below 50% throughout. For the same molecule, the inhibition constant Ki stood at 7.12 nM in assay [12] and 3050 nM in assay [14].

`COc1ccccc1N1CCN(Cc2cn3c(O)nc4ccccc4c3n2)CC1` registered an inhibition in assay [11] below 50%. The figures for the Ki in [10] and in assay [14] were 6.53 nM and 4880 nM, respectively.

Source of the values: ChEMBL document CHEMBL1131058, “Studies on quinazolines and 1,2,4-benzothiadiazine 1,1-dioxides. 8.1, 2 synthesis and pharmacological evaluation of tricyclic fused quinazolines and 1,2,4-benzothiadiazine 1,1-dioxides as potential alpha1-adrenoceptor antagonists” (J Med Chem, 1998).
